Columns and labels:
[1] = biological target: T1, Corticotropin-releasing factor receptor 1 (Homo sapiens, UniProt P34998); test: Displacement of [125I]-CRF from human CRF1 receptor expressed in HEK293 cells after 2 hrs by scintillation proximity assay; format: cell-based
T1 sequence (P34998 whole entry): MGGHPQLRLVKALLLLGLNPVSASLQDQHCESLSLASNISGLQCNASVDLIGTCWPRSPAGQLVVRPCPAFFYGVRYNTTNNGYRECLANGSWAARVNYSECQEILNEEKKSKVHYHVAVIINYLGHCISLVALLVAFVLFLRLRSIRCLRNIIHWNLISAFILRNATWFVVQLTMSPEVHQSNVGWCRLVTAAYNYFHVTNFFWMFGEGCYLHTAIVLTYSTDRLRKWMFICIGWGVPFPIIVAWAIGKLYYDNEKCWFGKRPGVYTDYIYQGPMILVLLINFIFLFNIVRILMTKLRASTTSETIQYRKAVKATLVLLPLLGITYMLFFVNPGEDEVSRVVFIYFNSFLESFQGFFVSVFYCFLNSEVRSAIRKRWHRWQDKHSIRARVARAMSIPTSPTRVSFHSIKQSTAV
How it was run: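 Membranes (5 µg/well) with WGA-coated SPA beads and 0.1 nM [125I]-human/rat CRF. Assay buffer is phosphate-buffered saline with 10 mM MgCl2, 2 mM EGTA, 1.5% BSA and protease inhibitors, pH 7.0. Nonspecific binding defined with 0.4 µM sauvagine. Incubated over 2 h at room temperature and counted after centrifugation. Specific binding expressed as % of total; IC50 from concentration-response curve.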

[2] = biological target: T1, Corticotropin-releasing factor receptor 1; test: Antagonist activity at human CRF1 receptor expressed in HEK293 cells assessed as inhibition of CRF-stimulated intracellular cAMP accumulation preincubated for 30 mins measured after 30 mins by enzyme immunoassay; format: functional, cell-based
How it was run: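 Cells seeded at 5 × 10^4/well in DMEM with 0.1% FBS and 1 mM IBMX, pre-incubated 30 min, then test compound added for 30 min at 37 °C. Stimulation with 1 nM human/rat CRF for 30 min at 37 °C, followed by cell lysis. cAMP measured by EIA, basal (no CRF) subtracted, expressed as % of total production. IC50 from concentration-response curve.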

Compound | IC50 [1] [nM] | IC50 [2] [nM]
CCCN(CCC)c1cccc2nc(N(C)c3c(C)cc(C)cc3C)c(=O)n(C)c12 | > 1000 | 
CCN(CC1CCOCC1)c1cccc2nc(Oc3c(OC)cc(COC)cc3OC)c(C)cc12 | 646 | 
CCCN(CCC)c1cccc2nc(Nc3c(OC)cc(OC)cc3OC)c(C)cc12 | > 1000 | 
Cc1cc(C)c(Nc2nc3cccc(N(CC4CCOCC4)CC4CC4)c3cc2C)c(C)c1 | 742 | 
CCC(CC)Nc1cccc2nc(Oc3c(OC)cc(COC)cc3OC)c(C)cc12 | > 1000 | 
COCc1cc(OC)c(Oc2nc3cccc(N(CC4CCOCC4)CC4CC4)c3cc2C)c(OC)c1 | 762 | 
CCCN(CCC)c1cccc2nc(Nc3c(C)cc(C)cc3C)c(=O)n(C)c12 | 672 | 
COCc1cc(OC)c(Oc2nc3cccc(NC4CCCCC4)c3cc2C)c(OC)c1 | > 1000 | 
CCN(Cc1ccncc1)c1cccc2nc(Oc3c(OC)cc(COC)cc3OC)c(C)cc12 | > 1000 | 

Now those with a lower IC50 [1], led by results:

IC50 [1] [nM] | IC50 [2] [nM] | Compound
75 |  | Cc1cc(C)c(Nc2nc3cccc(N(CC4CC4)CC4CC4)c3cc2C)c(C)c1
100 | 469 | CCCN(CCC)c1cccc2nc(Nc3c(C)cc(C)cc3C)c(=O)[nH]c12
197 |  | CCCC(CCC)Nc1cccc2nc(Nc3c(C)cc(C)cc3C)c(C)nc12
138 | 163 | CCCN(CCC)c1cccc2nc(Oc3c(OC)cc(COC)cc3OC)c(C)cc12
472 |  | CCCN(CCC)c1cccc2nc(Nc3c(OC)cc(COC)cc3OC)c(C)cc12
323 |  | CCN(c1cccc2nc(Oc3c(OC)cc(COC)cc3OC)c(C)cc12)C1CCOCC1
70 | 167 | CCN(CC)c1cccc2nc(Oc3c(OC)cc(COC)cc3OC)c(C)cc12
79 |  | CCCN(CCC)c1cccc2nc(Oc3c(C)cc(C)cc3C)c(C)cc12
90 | 255 | Cc1cc(C)c(Nc2nc3cccc(N(CC4CC4)C4CCOCC4)c3cc2C)c(C)c1
157 |  | COCc1cc(OC)c(Oc2nc3cccc(N(CC4CC4)C4CCOCC4)c3cc2C)c(OC)c1
88 | 372 | CCCN(CCC)c1cccc2nc(Nc3c(C)cc(C)cc3C)c(C)cc12
155 | 563 | CCCN(CCC)c1cccc2nc(Nc3c(C)cc(C)cc3C)c(C)nc12

Reference: ChEMBL document CHEMBL2046315, “Design, synthesis and structure-activity relationships of 5-alkylaminolquinolines as a novel series of CRF1 receptor antagonists” (Bioorg Med Chem Lett, 2012)
